Results: ChEMBL document CHEMBL1921792, “Synthesis and anticonvulsant activity of trans- and cis-2-(2,6-dimethylphenoxy)-N-(2- or 4-hydroxycyclohexyl)acetamides and their amine analogs” (Bioorg Med Chem, 2011)
Activity calls are given as the source filed them.

Key:
Rattus norvegicus [1] = assay: Neurotoxicity in rat assessed as neurological deficit at 30 mg/kg, po after 4 hrs by rotarod test; assay type: toxicity, organism-based; set-up: dose 30 mg/kg, route oral; details: in vivo
Outline: (§1)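 Rats given the compound, suspended in 0.5% methylcellulose, by the stated route and dose. Neurological deficit was recorded at the listed times as ataxia and loss of placing response and muscle tone. Reported as number of rats showing toxicity/number tested.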

Mus musculus [2] = assay: Anticonvulsant activity in mouse assessed as protection against maximal electric shock-induced seizures at 70 mg/kg, ip after 2 hrs; assay type: functional, organism-based; set-up: dose 70 mg/kg
Outline: (§2)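 Time-to-peak-effect assay: MES protection read at 0.25–4 h after dosing. Mice ip (60–130 mg/kg), rats po (15 or 30 mg/kg) or ip (30 mg/kg). Groups of 4–8; result is protected/tested.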

Mus musculus [3] = assay: Anticonvulsant activity in mouse assessed as protection against maximal electric shock-induced seizures at 30 mg/kg, ip after 0.5 hrs; assay type: functional, organism-based; set-up: dose 30 mg/kg
Outline: (§3)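 Phase I maximal electroshock screen in mice. Compound given ip as a suspension in 0.5% methylcellulose at 30, 100 or 300 mg/kg, tested at 30 min and 4 h. Small groups (1–8); result is number protected/number tested.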

Mus musculus [4] = assay: Neurotoxicity in mouse assessed as inability to maintain equilibrium on rotarod at 30 mg/kg, ip after 4 hrs by rotarod test; assay type: toxicity, organism-based; set-up: dose 30 mg/kg, route intraperitoneal; details: in vivo
Outline: (§4)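 Drug given ip to mice as a suspension in 0.5% methylcellulose. At the stated time after dosing, each mouse was placed on a 1 inch knurled rod turning at 6 rpm. Neurotoxicity = inability to stay balanced at least 1 min in each of three trials. Scored as animals toxic/animals tested in small groups.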

Mus musculus [5] = assay: Anticonvulsant activity in mouse assessed as protection against maximal electric shock-induced seizures at 300 mg/kg, ip after 4 hrs; assay type: functional, organism-based; set-up: dose 300 mg/kg; outline: as §3
Mus musculus [6] = assay: Neurotoxicity in mouse assessed as inability to maintain equilibrium on rotarod at 300 mg/kg, ip after 0.5 hrs by rotarod test; assay type: toxicity, organism-based; set-up: dose 300 mg/kg, route intraperitoneal; details: in vivo; outline: as §4
Rattus norvegicus [7] = assay: Neurotoxicity in rat assessed as neurological deficit at 30 mg/kg, po after 0.25 hrs […]; assay type: toxicity, organism-based; set-up: dose 30 mg/kg, route oral; details: in vivo; outline: as §1
Mus musculus [8] = assay: Anticonvulsant activity in mouse assessed as protection against maximal electric shock-induced seizures at 90 mg/kg, ip after 1 hr; assay type: functional, organism-based; set-up: dose 90 mg/kg; outline: as §2
Mus musculus [9] = assay: Anticonvulsant activity in mouse assessed as protection against maximal electric shock-induced seizures at 70 mg/kg, ip after 1 hr; assay type: functional, organism-based; set-up: dose 70 mg/kg; outline: as §2
[10] = Neurotoxicity in ip dosed mouse assessed as inability to maintain equilibrium on rotarod by rotarod test; assay type: toxicity, organism-based; details: in vivo
Outline: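 Mice dosed ip with a suspension in 0.5% methylcellulose, then placed on a 1 inch knurled plastic rod rotating at 6 rpm. Toxicity = failure to keep equilibrium for at least 1 min in each of three trials.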

Mus musculus [11] = assay: Neurotoxicity in mouse assessed as inability to maintain equilibrium on rotarod at 300 mg/kg, ip after 4 hrs by rotarod test; assay type: toxicity, organism-based; set-up: dose 300 mg/kg, route intraperitoneal; details: in vivo; outline: as §4
Rattus norvegicus [12] = assay: Neurotoxicity in rat assessed as neurological deficit at 30 mg/kg, po after 1 hr […]; assay type: toxicity, organism-based; set-up: dose 30 mg/kg, route oral; details: in vivo; outline: as §1
Mus musculus [13] = assay: Anticonvulsant activity in mouse assessed as protection against maximal electric shock-induced seizures at 90 mg/kg, ip after 0.5 hrs; assay type: functional, organism-based; set-up: dose 90 mg/kg; outline: as §2
Mus musculus [14] = assay: Anticonvulsant activity in mouse assessed as protection against maximal electric shock-induced seizures at 90 mg/kg, ip after 0.25 hrs; assay type: functional, organism-based; set-up: dose 90 mg/kg; outline: as §2
Mus musculus [15] = assay: Anticonvulsant activity in mouse assessed as protection against maximal electric shock-induced seizures at 300 mg/kg, ip after 0.5 hrs; assay type: functional, organism-based; set-up: dose 300 mg/kg; outline: as §3
Mus musculus [16] = assay: Anticonvulsant activity in ip dosed mouse assessed as protection against maximal electric shock-induced seizures; assay type: functional; details: Mus musculus, ip; read-out: ED50
Mus musculus [17] = assay: Anticonvulsant activity against subcutaneous pentylenetetrazole-induced seizures in mouse at 300 mg/kg, ip after 4 hrs; assay type: functional, organism-based; set-up: dose 300 mg/kg
Outline: (§5)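 Phase I screen in mice. Compound given ip as a suspension in 0.5% methylcellulose, read at 30 min and 4 h. Pentylenetetrazole 85 mg/kg in 0.9% NaCl was injected sc into the posterior midline and animals watched ≥30 min. Protection meant no clonic spasm lasting ≥5 s. Groups of 1–8 animals; result is protected/tested.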

Mus musculus [18] = species on record: Mus musculus; assay: Protective index, ratio of TD50 for neurotoxicity in mouse to ED50 for inhibition of maximal electroshock-induced seizures in mouse; assay type: functional
Mus musculus [19] = assay: Anticonvulsant activity in mouse assessed as protection against maximal electric shock-induced seizures at 30 mg/kg, ip after 4 hrs; assay type: functional, organism-based; set-up: dose 30 mg/kg; outline: as §3
Mus musculus [20] = assay: Anticonvulsant activity in mouse assessed as protection against maximal electric shock-induced seizures at 90 mg/kg, ip after 4 hrs; assay type: functional, organism-based; set-up: dose 90 mg/kg; outline: as §2
Mus musculus [21] = assay: Anticonvulsant activity against subcutaneous pentylenetetrazole-induced seizures in mouse at 30 mg/kg, ip after 4 hrs; assay type: functional, organism-based; set-up: dose 30 mg/kg; outline: as §5
Mus musculus [22] = assay: Neurotoxicity in mouse assessed as inability to maintain equilibrium on rotarod at 100 mg/kg, ip after 4 hrs by rotarod test; assay type: toxicity, organism-based; set-up: dose 100 mg/kg, route intraperitoneal; details: in vivo; outline: as §4
Mus musculus [23] = assay: Anticonvulsant activity against subcutaneous pentylenetetrazole-induced seizures in mouse at 30 mg/kg, ip after 0.5 hrs; assay type: functional, organism-based; set-up: dose 30 mg/kg; outline: as §5
Rattus norvegicus [24] = assay: Neurotoxicity in rat assessed as neurological deficit at 30 mg/kg, po after 2 hrs […]; assay type: toxicity, organism-based; set-up: dose 30 mg/kg, route oral; details: in vivo; outline: as §1
Mus musculus [25] = assay: Anticonvulsant activity against subcutaneous pentylenetetrazole-induced seizures in mouse at 300 mg/kg, ip after 0.5 hrs; assay type: functional, organism-based; set-up: dose 300 mg/kg; outline: as §5
Mus musculus [26] = assay: Neurotoxicity in mouse assessed as inability to maintain equilibrium on rotarod at 100 mg/kg, ip after 0.5 hrs by rotarod test; assay type: toxicity, organism-based; set-up: dose 100 mg/kg, route intraperitoneal; details: in vivo; outline: as §4
Mus musculus [27] = assay: Neurotoxicity in mouse assessed as inability to maintain equilibrium on rotarod at 90 mg/kg, ip after 24 hrs using rotarod test; assay type: toxicity, organism-based; set-up: dose 90 mg/kg, route intraperitoneal; details: in vivo; outline: as §4
Mus musculus [28] = assay: Anticonvulsant activity in mouse assessed as protection against maximal electric shock-induced seizures at 100 mg/kg, ip after 4 hrs; assay type: functional, organism-based; set-up: dose 100 mg/kg; outline: as §3
Mus musculus [29] = assay: Anticonvulsant activity in ip dosed mouse assessed as time to show peak effect of protection against maximal electric shock-induced seizures; assay type: functional; outline: as §2
Mus musculus [30] = assay: Neurotoxicity in mouse assessed as inability to maintain equilibrium on rotarod at 30 mg/kg, ip after 0.5 hrs by rotarod test; assay type: toxicity, organism-based; set-up: dose 30 mg/kg, route intraperitoneal; details: in vivo; outline: as §4
Mus musculus [31] = assay: Anticonvulsant activity in mouse assessed as protection against maximal electric shock-induced seizures at 60 mg/kg, ip after 0.25 hrs; assay type: functional, organism-based; set-up: dose 60 mg/kg; outline: as §2
Mus musculus [32] = assay: Anticonvulsant activity in mouse assessed as protection against maximal electric shock-induced seizures at 70 mg/kg, ip after 0.5 hrs; assay type: functional, organism-based; set-up: dose 70 mg/kg; outline: as §2
Rattus norvegicus [33] = assay: Neurotoxicity in rat assessed as neurological deficit at 30 mg/kg, po after 0.5 hrs […]; assay type: toxicity, organism-based; set-up: dose 30 mg/kg, route oral; details: in vivo; outline: as §1
Mus musculus [34] = assay: Anticonvulsant activity against subcutaneous pentylenetetrazole-induced seizures in mouse at 100 mg/kg, ip after 4 hrs; assay type: functional, organism-based; set-up: dose 100 mg/kg; outline: as §5

Cc1cccc(C)c1OCC(=O)N[C@H]1CCCC[C@@H]1O.O=C(O)C(O)C(O)C(=O)O
68.7 mg/kg: TD50 [10]
active: Activity (Mus musculus [13]) | Activity (Mus musculus [14]) | Activity (Mus musculus [15]) | Activity (Mus musculus [31])
1.937: Ratio TD50/ED50 (Mus musculus [18])
inactive: Activity (Mus musculus [2]) | Activity (Mus musculus [3]) | Activity (Mus musculus [5]) | Activity (Mus musculus [8]) | Activity (Mus musculus [9]) | Activity (Mus musculus [17]) | Activity (Mus musculus [19]) | Activity (Mus musculus [20]) | Activity (Mus musculus [21]) | Activity (Mus musculus [23]) | Activity (Mus musculus [25]) | Activity (Mus musculus [28]) | Activity (Mus musculus [32]) | Activity (Mus musculus [34])
35.5 mg/kg: ED50 (Mus musculus [16])
0.25 h: Time (Mus musculus [29])
Non-toxic: Activity (Rattus norvegicus [1]) | Activity (Mus musculus [4]) | Activity (Mus musculus [6]) | Activity (Rattus norvegicus [7]) | Activity (Mus musculus [11]) | Activity (Rattus norvegicus [12]) | Activity (Mus musculus [22]) | Activity (Rattus norvegicus [24]) | Activity (Mus musculus [26]) | Activity (Mus musculus [27]) | Activity (Mus musculus [30]) | Activity (Rattus norvegicus [33])
